From ChEMBL document CHEMBL1124843, “Water-soluble renin inhibitors: design of a subnanomolar inhibitor with a prolonged duration of action” (J Med Chem, 1990) come the findings set out here.

SMILES strings stand for the structures. pIC50: −log10 of the molar value. ≈ marks a conversion by molar mass, not a printed value.

The nature of series [1]: Log P value at the pH of 6.5. Format: physicochemical. Conditions: octanol/water, pH 6.5; read-out: LogD6.5. The method, boiled down: (§1)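 Octanol/water partition. Inhibitor (0.3–0.5 mg) was dissolved in 1.00 mL octanol, and 200 μL was added to 5.00 mL buffer: 0.1 M PIPES pH 6.5 or 0.1 M HEPES pH 7.4. Samples were shaken 2 h and centrifuged, and both phases were diluted and quantified by HPLC. P was calculated from peak areas × dilution factors.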

Series [2] is described as follows: Log P value at the pH of 7.4. Format: physicochemical. Conditions: octanol/water, pH 7.4; read-out: LogD7.4. The method, boiled down:
as §1

A short description of series [3]: Solubility at 37 degree C and pH of 7.4. Conditions: pH 7.4; read-out: S. Format: physicochemical.
Series [4] concerns the target T1, Renin (Homo sapiens, UniProt P00797).
T1 sequence (P00797 whole entry): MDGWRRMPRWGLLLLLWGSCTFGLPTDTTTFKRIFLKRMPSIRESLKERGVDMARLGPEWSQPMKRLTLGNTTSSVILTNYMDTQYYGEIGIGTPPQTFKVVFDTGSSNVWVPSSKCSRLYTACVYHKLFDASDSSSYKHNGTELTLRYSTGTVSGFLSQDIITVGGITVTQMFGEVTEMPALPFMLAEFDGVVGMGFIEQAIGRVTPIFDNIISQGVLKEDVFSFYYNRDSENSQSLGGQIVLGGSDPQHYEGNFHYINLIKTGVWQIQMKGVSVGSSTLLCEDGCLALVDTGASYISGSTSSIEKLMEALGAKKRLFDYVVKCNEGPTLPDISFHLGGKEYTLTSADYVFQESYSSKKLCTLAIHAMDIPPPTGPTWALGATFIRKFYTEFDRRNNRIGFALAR
The experiment in a line: Inhibitory activity against purified human renal renin at pH 6.5. Format: functional.

Series [5] concerns the target T1, Renin. The experiment in a line: Inhibitory activity against human plasma renin at pH 7.4. Format: functional, cell-free.
The nature of series [6]: % change in blood pressure when administarted intravenously. Format: ADME. Conditions: iv. The method, boiled down:
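Anesthetized, salt-depleted cynomolgus monkeys, 0.1 mg/kg iv bolus (n = 5). Maximum % change in mean arterial pressure taken from the T = 0 baseline. […] Values are mean ± SE.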

Series [7] concerns the target Renin (Macaca fascicularis). In words: Inhibitory activity against monkey plasma renin at pH 7.4.
Series [8] is described as follows: Plasma level when given intraduodenally to anesthetized rats (systemic) at 10 min. Format: ADME, organism-based. Conditions: rat, read-out: Plasma level. The procedure, abridged: (§2)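 Anesthetized rats (n = 4) received unlabelled drug intraduodenally at 10 mg/kg. Portal and systemic blood were sampled at 10 and 30 min. Plasma drug levels were determined by a renin inhibition assay. Values are mean ± SE.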

Series [9] can be described thus: Plasma level when given intraduodenally to anesthetized rats (systemic) at 30 min. Format: ADME, organism-based. Conditions: rat, read-out: Plasma level. The procedure, abridged: as §2
The nature of series [10]: Plasma level when given intraduodenally to anesthetized rats from portal sample at 10 min. Format: ADME, organism-based. Conditions: rat, read-out: Plasma level. The procedure, abridged:
as §2

The nature of series [11]: Plasma level when given intraduodenally to anesthetized rats from portal sample at 30 min. Format: ADME, organism-based. Conditions: rat, read-out: Plasma level. The procedure, abridged:
as §2

For series [12], the system named is Rattus norvegicus. The experiment in a line: Excretion of radiolabeled [14C]-21 in rats when administered intravenously at the dose of 1.0 mg/kg. Also noted: dose 1 mg/kg, route intravenous. Format: ADME, organism-based. Conditions: in vivo, iv. The method, boiled down:
(§3)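 Rats got [14C]-labelled inhibitor (label at oxazolidinone carbonyl), 1 mg/kg orally or intravenously. Urine and feces were collected over 72 h. Feces were homogenized in 70% aqueous ethanol and aliquots burned in a sample oxidizer. Total radioactivity was counted by liquid scintillation with internal-standard quench correction and expressed as % of dose. Mean ± SE, n = 2.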

In series [13] the test system is Rattus norvegicus. In words: Excretion of radiolabeled [14C]-21 in rats when administered orally at the dose of 1.0 mg/kg. Also noted: dose 1 mg/kg, route oral. Conditions: in vivo, po. Format: ADME, organism-based. The method, boiled down: as §3
Series [14] concerns Rattus norvegicus. The experiment in a line: metabolic profile radiolabeled [14C]-21 in rats when administered intravenously at the dose of 1.0 mg/kg. Format: ADME, organism-based. Also noted: dose 1 mg/kg, route intravenous. Conditions: in vivo, iv. The method, boiled down: (§4)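 Rats were dosed orally or iv at 1 mg/kg with 14C-labelled drug. Urine and fecal samples were profiled by C-18 HPLC with a linear 15–50% aqueous acetonitrile gradient containing 0.1% TFA. Peaks were tentatively identified by retention time against reference standards, using 215 nm absorbance or radioactivity. Results are given as % of 14C dose, mean ± SE, n = 2.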

In series [15] the test system is Rattus norvegicus. In words: metabolic profile radiolabeled [14C]-21 in rats when administered orally at the dose of 1.0 mg/kg. Format: ADME, organism-based. The arrangement: dose 1 mg/kg, route oral. Conditions: in vivo, po. The method, boiled down:
as §4

As a reminder, the pIC50 is the IC50 on a negative log10 scale, so that one unit is a factor of ten. For `CCN1C[C@@H]([C@H](O)[C@H](CC2CCCCC2)NC(=O)[C@H](Cc2c[nH]cn2)NC(=O)[C@H](Cc2ccc(OC)cc2)NC(=O)C(C)C)OC1=O`, the logD came out at 2.67 in series [1] and 2.85 in series [2]. Besides, the solubility in series [3] came out at 0.37 mM (≈ 242 µg/mL). The pIC50 in series [4] was 8.77; in [5], 8.00.
For `CCN1C[C@@H]([C@H](O)[C@H](CC2CCCCC2)NC(=O)[C@H](Cc2cnc[nH]2)NC(=O)[C@H](Cc2ccc(OC)cc2)NC(=O)N2CCOCC2)OC1=O`, the logD in series [1] turned out to be 1.91; in series [2], 2.11. In series [3], the solubility turned out to be 5.9 mM (≈ 4120 µg/mL). Besides, the pIC50 in [4] is 8.47; in series [5] it was 8.02.
In the case of `CC(C)C(=O)N[C@@H](Cc1ccccc1)C(=O)N[C@@H](Cc1cnc[nH]1)C(=O)N[C@@H](CC1CCCCC1)[C@@H](O)[C@@H](O)CN=[N+]=[N-]`, the solubility in series [3] came out at 0.045 mM (≈ 26.9 µg/mL). Moreover, in [6], the Change is 18%. In series [7], the pIC50 was 9.54.
Consider `CCN1C[C@@H]([C@H](O)[C@H](CC2CCCCC2)NC(=O)[C@H](Cc2cnc[nH]2)NC(=O)[C@@H](CC(=O)N2CCOCC2)Cc2ccccc2)OC1=O`, for which the logD in series [1] is 1.9; in [2] it was 2.2. The pIC50 is 9.00 in series [4] and 8.89 in series [5].
With `CCN1C[C@@H]([C@H](O)[C@H](CC2CCCCC2)NC(=O)[C@H](Cc2cnc[nH]2)NC(=O)[C@H](Cc2ccc(OC)cc2)NC(=O)N2C[C@H](OCOC)[C@H](OCOC)C2)OC1=O`, the logD in series [1] was 1.94; in [2], 2.06. The values for the pIC50 in series [4] and in [5] were 7.92 and 7.23, respectively.
Regarding `CCN1C[C@@H]([C@H](O)[C@H](CC2CCCCC2)NC(=O)[C@H](Cc2cnc[nH]2)NC(=O)[C@H](Cc2ccc(OC)cc2)NC(=O)N(C)CC(O)CO)OC1=O` (stereo partly drawn), the logD was found to be 1.2 in series [1] and 1.42 in series [2]. Also, the results for the pIC50 in [4] and in series [5] were 8.10 and 7.34, respectively.
As to `CCN1C[C@@H]([C@H](O)[C@H](CC2CCCCC2)NC(=O)[C@H](Cc2c[nH]cn2)NC(=O)[C@H](Cc2ccc(OC)cc2)NC(=O)N(C)CCOCOCCOC)OC1=O`, the logD in series [1] was found to be 1.83; in [2], 2.03. For the same compound, the pIC50 in [4] was 8.77; in series [5], 7.85.
With `CCN1C[C@@H]([C@H](O)[C@H](CC2CCCCC2)NC(=O)[C@H](Cc2cnc[nH]2)NC(=O)[C@@H](CC(=O)N(C)CCOC)Cc2ccccc2)OC1=O`, the logD in [1] came out at 2.29; in series [2] it was 2.45. In addition, the solubility in [3] is 3.4 mM (≈ 2270 µg/mL). Moreover, the pIC50 in series [4] was 9.23; in series [5], 8.82.
For `CCN1C[C@@H]([C@H](O)[C@H](CC2CCCCC2)NC(=O)[C@H](Cc2c[nH]cn2)NC(=O)[C@H](Cc2ccc(OC)cc2)NC(=O)N(C)CCOCOC)OC1=O`, the logD in series [1] is 2.08; in series [2], 2.3. For the same compound, the solubility in series [3] was found to be 2.1 mM (≈ 1530 µg/mL). The pIC50 in [4] was 8.34; in series [5], 7.57.
For the compound `CCN1C[C@@H]([C@H](O)[C@H](CC2CCCCC2)NC(=O)[C@H](Cc2c[nH]cn2)NC(=O)[C@@H](CC(=O)N(C)CCOCOCCOC)Cc2ccccc2)OC1=O`, the logD worked out at 1.89 in series [1] and 2.21 in series [2]. In addition, the solubility in series [3] is 5.4 mM (≈ 4010 µg/mL). The results for the concentration at 10 min in series [8] and in series [10] were 1.6 ng/mL and 360 ng/mL, respectively. Further, the results for the concentration at 0.5 h in series [9] and in series [11] were 2.5 ng/mL and 420 ng/mL, respectively. For the same compound, the Dose was determined as 8.5% in series [12], 1.9% in series [13], 35% in [14] and 73% in series [15]. The Change in [6] is given as 43%.
For `CCN1C[C@@H]([C@H](O)[C@H](CC2CCCCC2)NC(=O)[C@H](Cc2cnc[nH]2)NC(=O)[C@@H](CC(=O)N(C)CCOCOC)Cc2ccccc2)OC1=O`, the logD in series [1] stood at 2.28; in [2], 2.49. Also, the results for the pIC50 in series [4] and in series [5] were 9.31 and 8.96, respectively.
With `CCN1C[C@@H]([C@H](O)[C@H](CC2CCCCC2)NC(=O)[C@H](Cc2cnc[nH]2)NC(=O)[C@@H](CC(=O)N2C[C@H](OCOCCOC)[C@H](OCOCCOC)C2)Cc2ccccc2)OC1=O`, the values for the logD in series [1] and in series [2] were 1.56 and 1.87, respectively. Besides, in series [3], the solubility was 8.7 mM (≈ 7470 µg/mL). Moreover, the pIC50 in series [4] was 8.80; in series [5] it was 8.14.
As to `CCN1C[C@@H]([C@H](O)[C@H](CC2CCCCC2)NC(=O)[C@H](Cc2cnc[nH]2)NC(=O)[C@H](Cc2ccc(OC)cc2)NC(=O)N2C[C@H](OCOCCOC)[C@H](OCOCCOC)C2)OC1=O`, the logD in [1] was 1.58; in series [2], 1.67. The pIC50 in series [4] was 8.07; in series [5], 7.59.
Consider `CCN1C[C@@H]([C@H](O)[C@H](CC2CCCCC2)NC(=O)[C@H](Cc2cnc[nH]2)NC(=O)[C@@H](CC(=O)N2C[C@H](OCOC)[C@H](OCOC)C2)Cc2ccccc2)OC1=O`, for which the logD stood at 2.08 in series [1] and 2.31 in series [2]. For the same compound, the solubility in series [3] turned out to be 4.5 mM (≈ 3470 µg/mL). Also, the pIC50 is 8.57 in series [4] and 7.96 in series [5].
As to `CCN1C[C@@H]([C@H](O)[C@H](CC2CCCCC2)NC(=O)[C@H](Cc2cnc[nH]2)NC(=O)[C@@H](CC(=O)N(C)CCO)Cc2ccccc2)OC1=O`, the logD was determined as 1.74 in series [1] and 1.94 in series [2]. In addition, in series [3], the solubility came out at 5.2 mM (≈ 3410 µg/mL). For the same compound, the results for the negative logarithm of the IC50 (pIC50) in [4] and in series [5] were 9.07 and 8.60, respectively.
As to `CCN1C[C@@H]([C@H](O)[C@H](CC2CCCCC2)NC(=O)[C@H](Cc2c[nH]cn2)NC(=O)[C@H](Cc2ccc(OC)cc2)NC(=O)N2C[C@@H](O)[C@@H](O)C2)OC1=O`, the logD was determined as 0.91 in series [1] and 1.22 in series [2]. The values for the pIC50 in series [4] and in series [5] were 8.16 and 8.06, respectively.
